According to article PMC11348603 (BMC Pharmacology & Toxicology, 2024):
Read-outs that look alike come from different tables or passages of the source.

What was measured:
[1] = type: in vivo, healthy Chinese adult volunteers; settings: for subjects whose concentration-time curves displayed multiple peaks: fasting state
Method in brief: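 Two open-label BE studies in healthy Chinese adults, each giving one reference tablet dose (20 mg or 80 mg) with 240 mL water. Subjects either fasted ≥10 h pre-dose or ate a high-fat, high-calorie meal (800–1000 kcal) within 30 min of dosing. Blood was drawn from 30 min pre-dose to 48 h post-dose. Plasma was separated at 3000 rpm, stored at −70 °C, and assayed by LC-MS/MS. Cmax, tmax and AUCs came from non-compartmental analysis.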

[2] = Population pharmacokinetic analysis; type: in vivo, healthy Chinese adult volunteers
Method in brief: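 Pooled plasma data from 128 subjects were fitted by SAEM with a two-compartment model: first-order elimination, two deposit absorption compartments, lag times. Parameters were log-normal with exponential IIV, and proportional, additive and combined residual errors were tested. Stepwise covariate search used p<0.05 forward and p<0.01 backward. Sex, age, WT and BMI were tested on CL/F and volume. Food (0 fasted, 1 fed) was tested on absorption parameters. Evaluation used AIC, OFV, GOF, VPC (1000 simulations) and NPDE.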

[3] = parameters: species or system healthy Caucasian subjects; settings: Caucasian
Method in brief: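 Monte Carlo simulation from the final Chinese-population model, with CL/F raised and relative bioavailability lowered per earlier published race covariate estimates. The 24 simulated Caucasian subjects had demographics matching a reported food-effect study.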

[4] = Reported food effect study in Caucasian population; type: in vivo, healthy Caucasian subjects; settings: average of the 40 mg and 120 mg group, observed data of ref 22
[5] = fractional difference of race, relative to Chinese model; cited from earlier work
[6] = humans, cited from earlier work
[7] = cited from earlier work
[8] = cited from earlier work; remark: listed apart in the source
[9] = cited from earlier work; remark: listed apart in the source
[10] = fasted, average of the 40 mg and 120 mg group

SMILES: Cc1nc(-c2ccc(OCC(C)C)c(C#N)c2)sc1C(=O)O [febuxostat, 2-[3-cyano-4-(2-methylpropoxy)phenyl]-4-methylthiazole-5-carboxylic acid]
- Cmax (mean ± SD) ([1]; 20 mg single oral dose, fasting (n=36), plasma): 1.091 ± 0.301 µg/mL
- subjects whose concentration-time curves displayed multiple peaks ([1]; 20 mg, may be overestimated): approximately 75.0%
- Tmax (median, range) ([1]; 80 mg single oral dose, fed (n=30), plasma): 1.75 (0.75, 4.00) h
- subjects whose concentration-time curves displayed multiple peaks ([1]; 80 mg, may be overestimated): ~80.6%
- curves showing multiple peaks ([1]; fed study, may be overestimated): about 40%
- Tmax ([1]; human, plasma, po, 20 mg): 1.25 h
- estimated CL/F for healthy Chinese subjects ([2]; PopPK final model): 6.14 L/h
- CL/F, final model estimate (RSE%) ([2]; apparent clearance): 6.14 (2.26) L∙h^−1
- Vc/F, final model estimate (RSE%) ([2]; apparent distribution volume of central compartment): 10.38 (2.07) L
- Vp/F, final model estimate (RSE%) ([2]; apparent distribution volume of peripheral compartment): 10.22 (3.21) L
- WT_Vc/F, final model estimate (RSE%) ([2]; covariate coefficient of body weight on Vc/F): 0.58 (27.9)
- WT_Vp/F, final model estimate (RSE%) ([2]; covariate coefficient of body weight on Vp/F): 1.15 (22.5)
- Food_Tlag1, final model estimate (RSE%) ([2]; covariate coefficient of fed state on Tlag1): 0.73 (18.2)
- Food_ka1, final model estimate (RSE%) ([2]; covariate coefficient of fed state on ka1): −2.04 (8)
- Food_ka2, final model estimate (RSE%) ([2]; covariate coefficient of fed state on ka2): −1.08 (19.9)
- reduction of ka1 by food ([2]; fed vs fasted, final model): 87%
- reduction of ka2 by food ([2]; fed vs fasted, final model): 66%
- ka1, final model estimate (RSE%) ([2]; first-order absorption rate constant of first depot, fasted state): 4.02 (11.4) h^−1
- ka2, final model estimate (RSE%) ([2]; first-order absorption rate constant of second depot, fasted state): 4.34 (15.6) h^−1
- F1, final model estimate (RSE%) ([2]; fraction of absorbed febuxostat from first depot): 0.51 (3.7)
- Q/F, final model estimate (RSE%) ([2]; in vivo): 1.93 (4.25) L∙h^−1
- Tlag1, final model estimate (RSE%) ([2]; lag time of first depot, fasted state): 0.22 (8.93) h
- Tlag2, final model estimate (RSE%) ([2]; lag time of second depot): 0.92 (7.63) h
- predicted fed/fasted ratio of AUC ([3]; simulated): 1.02
- predicted fed/fasted ratio of Cmax ([3]; simulated): 0.68
- predicted fed/fasted ratio of Tmax ([3]; simulated): 1.53
- ratio of mean predicted and observed AUC [3, 10]: 0.92
- ratio of mean predicted and observed Cmax [3, 10]: 0.81
- ratio of mean predicted and observed Tmax [3, 10]: 1.41
- ratio (predicted/observed) of AUC ([3]; fed state): 1.13
- ratio (predicted/observed) of Cmax ([3]; fed state): 0.92
- ratio (predicted/observed) of Tmax ([3]; fed state): 1.13
- fed/fasted ratio of observed mean AUC [4]: 0.83
- fed/fasted ratio of observed mean Cmax [4]: 0.60
- fed/fasted ratio of observed mean Tmax [4]: 1.87
- decrease of bioavailability applied for Caucasian subjects [5]: 46%
- extent of metabolism by glucuronidation [6]: up to 40%
- time to reach maximum plasma concentrations (Cmax) ([6]; oral administration, fasting condition): 0.5 ~ 1.5 h
- CL/F reported by Rekić et al. [7]: 14.58 L/h
- CL/F estimate for healthy Australian subjects [8]: 6.91 L/h
- solubility in methanol ([9]; methanol): slightly soluble
- solubility in water ([9]; water): practically insoluble
